Data as given in paper PMC2196277 (The Journal of Experimental Medicine, 1997).

What was measured:
[1] = target: T1, H2-K^d (Mus musculus, UniProt P01902); assay type: cell-based, BALB/c
[2] = target: T1, H2-K^d; settings: ref [17], [19], [20]; cited from earlier work
[3] = target: T2, H2-K^d (L. monocytogenes-infected J774 cells) (Mus musculus, UniProt P01902); assay: CTL epitope quantification; assay type: cell-based, BALB/c; settings: for loss of epitope in BFA-treated cells after tetracycline: BFA added 3 h and TCN 4 h after infection; for time for which intracellularly retained H2-K^d binds new epitopes: BFA-treated, CHX–ANM 4 h after infection, up to; for epitopes per cell after CHX–ANM treatment: CHX and ANM added 4 h after infection
T2 sequence (P01902 22-368): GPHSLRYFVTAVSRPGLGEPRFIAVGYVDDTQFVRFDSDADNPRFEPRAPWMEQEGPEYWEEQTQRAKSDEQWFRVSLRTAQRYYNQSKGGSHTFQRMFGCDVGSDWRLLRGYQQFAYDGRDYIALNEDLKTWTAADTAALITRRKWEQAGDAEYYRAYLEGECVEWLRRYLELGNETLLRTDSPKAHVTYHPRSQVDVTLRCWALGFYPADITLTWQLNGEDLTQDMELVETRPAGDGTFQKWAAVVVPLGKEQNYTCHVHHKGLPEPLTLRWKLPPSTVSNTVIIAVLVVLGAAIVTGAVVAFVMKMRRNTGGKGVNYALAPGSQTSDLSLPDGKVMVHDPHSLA
T2 sequence (P01887 21-119, further chain): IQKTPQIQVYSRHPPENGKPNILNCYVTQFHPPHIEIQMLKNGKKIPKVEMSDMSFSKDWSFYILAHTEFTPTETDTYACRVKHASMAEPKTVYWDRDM
Outline: (§1)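 J774 monolayers in antibiotic-free RP10 were infected for 30 min with log-phase L. monocytogenes (OD600 0.1), then kept in 5 μg/ml gentamicin. BFA was added 3 h post-infection, and tetracycline or CHX–ANM at 4 h. Cells were scraped, extracted in 0.1% TFA, homogenised, sonicated, ultracentrifuged and HPLC-fractionated. Fractions were titrated in triplicate on 51Cr-labelled P815 with Kd-restricted CTL clones against synthetic-peptide standards, giving epitopes per infected cell.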

[4] = system: CTL responding to epitope; settings: murine infection with L. monocytogenes; ref [31]; cited from earlier work
[5] = target: T1, H2-K^d; assay type: cell-based, BALB/c; settings: infected cells; for half-life of peptide–H2-K^d complexes: normally trafficking H2-K^d (no BFA)
Outline: as §1

[6] = target: T2, H2-K^d (L. monocytogenes-infected J774 cells); settings: ref [17], cited from earlier work

T1 sequence (P01902 22-368): as the sequence (P01902 22-368) above
T1 sequence (P01887 21-119, further chain): as the sequence (P01887 21-119, further chain) above

## C[C@H]1CCC/C=C/[C@@H]2C[C@H](O)C[C@H]2[C@H](O)/C=C/C(=O)O1 [BFA, brefeldin A]
[1]
  effect of BFA on H2-K^d trafficking / retention: induces intracellular retention of H2-K^d molecules in infected J774 cells

## KYGVSVQDI [p60 217-225]
[2]
  number of secreted antigen molecules degraded per H2-K^d-associated epitope: 35
[3]; BFA added 3 h after infection, no tetracycline
  effect of BFA on amount of epitope extracted: not affected by BFA
[3]
  loss of epitope in BFA-treated cells after tetracycline: decreased only minimally
  time for which intracellularly retained H2-K^d binds new epitopes: up to 3 h
[3]; no BFA
  epitopes per cell after CHX–ANM treatment: stops increasing when host cell protein synthesis is inhibited
[4]
  number of responding CTL relative to p60 449-457: 10 times
[5]
  stability of complex with H2-K^d (summary): forms a stable complex with H2-K^d
  half-life of peptide–H2-K^d complexes: > 6 h

## IYVGNGQMI [p60 449-457]
[6]; L. monocytogenes infected J774 cells
  generation of epitope relative to p60 217-225: earlier and faster than p60 217-225
[6]; first few hours of infection, J774
  amount of epitope extracted relative to p60 217-225: ~10 times
[6]; infected cells, continuous antigen production
  prevalence of epitope throughout cellular infection: greater than either LLO 91-99 or p60 217225 throughout cellular infection
[2]
  number of secreted antigen molecules degraded per H2-K^d-associated epitope: 3–11
[3]; 3 h after tetracycline (20 μg/ml, added 4 h after infection), no BFA
  epitopes per cell 3 h after tetracycline: 1,000 epitopes/cell
[3]; BFA added 3 h after infection, 6–7 h after infection, no tetracycline
  increase of epitopes extracted from BFA-treated vs untreated cells: ~60%
[3]
  loss of epitope in BFA-treated cells after tetracycline: very rapid
  time for which intracellularly retained H2-K^d binds new epitopes: up to 3 h
[3]; no BFA
  epitopes per cell after CHX–ANM treatment: decreases after CHX–ANM treatment
[3]; start of drop after tetracycline (20 μg/ml, added 4 h after infection), no BFA
  epitopes per cell at tetracycline addition: 9,000 epitopes/cell
[5]
  stability of complex with H2-K^d (summary): forms a more labile complex with H2-K^d
  half-life of peptide–H2-K^d complexes: ~1 h
[5]; + BFA
  half-life of complexes retained intracellularly with brefeldin A: 0.5 h

## GYKDGNEYI [LLO 91-99, reference compound]
[2]
  number of secreted antigen molecules degraded per H2-K^d-associated epitope: 3–11
